Data set [1] concerns Mycobacteroides abscessus. Briefly: Antibacterial activity against Mycobacterium abscessus. Type of data set: functional.
A further data set deals with HT-29. Briefly: Cytotoxicity against human HT-29 cells assessed as reduction in cell viability incubated for 72 hrs by SRB assay. Type of data set: toxicity, cell-based.
Data set [2] concerns Mycobacteroides abscessus. Put plainly: Antibacterial activity against MMV688845-resistant Mycobacterium abscessus Bamboo 845R-2.1 harboring rpoB/beta subunit P473L mutation assessed as bacterial growth inhibition incubated for 3 days by optical density based analysis. Type of data set: functional. The settings on record: Bamboo 845R-2.1, 72 h, time 3 day. Summed up:
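Tenfold-point twofold dilution series in 7H9, final DMSO 1 %. Final ranges typically 50–0.098 or 6.25–0.012 μM. Mid-log culture added to an initial OD₆₀₀ of 0.05 (5*10⁶ CFU/mL). Incubated 3 days at 37 °C with shaking at 110 rpm. Growth taken as OD₆₀₀ on day 3 minus day 0, as % of drug-free wells. MIC₉₀ read visually from the curves. Clarithromycin as control. Two biological replicates, averaged.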

Data set [3] concerns Mycolicibacterium smegmatis. Briefly: Antibacterial activity against Mycobacterium smegmatis mc2 155 expressing tomato RFP assessed as bacterial growth inhibition incubated for 3 days in 7H9 medium by RFP fluorescence based broth microdilution method. Type of data set: functional. The settings on record: mc2 155, 72 h, time 3 day. In a few lines:
(§1)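 Broth microdilution in 7H9 with 10 % ADS and 0.05 % Tween 80. Twofold nine-point dilution series. Inoculum 5 x 10⁵ cells/mL taken from a mid-log preculture. Incubation at 37 °C, 3 days for M. smegmatis and M. abscessus, 5 days for M. intracellulare. Read-out by RFP fluorescence (ex 544/em 590 nm). Controls were 1 % DMSO and 100 μM amikacin. MIC₉₀ from duplicates, averaged.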

A short description of data set [4]: Stability in human plasma at 1 uM measured over 120 mins by HPLC-MS/MS analysis. The class given is ADME, cell-free. The settings on record: 2 h.
Another data set concerns MCF7. Briefly: Cytotoxicity against human MCF7 cells assessed as reduction in cell viability incubated for 72 hrs by SRB assay. The class given is toxicity, cell-based.
Data set [5] concerns Mycobacteroides abscessus. Briefly: Antibacterial activity against Mycobacterium abscessus Bamboo harboring inactive clarithromycin-sensitive erm41 C28 sequevar assessed as bacterial growth inhibition incubated for 3 days in 7H9 medium by optical density based method. The class given is functional. The settings on record: 72 h, time 3 day.
Data set [6] relates to Mycobacterium intracellulare. Put plainly: Antibacterial activity against Mycobacterium intracellulare ATCC 35761 expressing tomato RFP assessed as bacterial growth inhibition incubated for 5 days in 7H9 medium by RFP fluorescence based broth microdilution method. Type of data set: functional. The settings on record: ATCC 35761, 120 h, time 5 day. Summed up:
as §1
On the technique in general: Dilution methods test growth across graded concentrations, often in twofold steps.

The next data set relates to A2780. Briefly: Cytotoxicity against human A2780 cells assessed as reduction in cell viability incubated for 72 hrs by SRB assay. Type of data set: toxicity, cell-based.
For data set [7], the system named is Mycobacteroides abscessus. Put plainly: Antibacterial activity against Mycobacterium abscessus ATCC 19977 expressing tomato RFP assessed as bacterial growth inhibition incubated for 3 days in 7H9 medium by RFP fluorescence based broth microdilution method. Type of data set: functional. The settings on record: ATCC 19977, 72 h, time 3 day. Summed up:
as §1

Data set [8] can be described thus: Kinetic solubility of compound in PBS at 0.78 to 500 uM measured immediately by nephelometric method. Type of data set: physicochemical. The settings on record: buffer, dose 0.78-500 µM. In a few lines:
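DMSO stocks prediluted in DMSO, then diluted 1:50 into PBS (2 % DMSO final) and read immediately by nephelometry at 0.78–500 μM; blank-corrected data fitted by segmental regression; quadruplicates from one stock.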

Data set [9] can be described thus: Metabolic stability in pooled human liver microsomes assessed as half life at 2 uM measured over 40 mins in presence of NADPH-cofactor system by HPLC-MS/MS analysis. The class given is ADME, Microsome. Summed up:
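Pooled mixed-gender human liver microsomes at 0.42 mg protein/mL in 100 mM phosphate pH 7.4 with MgCl₂ and an NADPH-regenerating system. Test compound 2 μM, 1.6 % solvent, at 37 °C. Five time points over 40 min, stopped with acetonitrile, analysed by HPLC-MS/MS. t1/2 from the slope of ln(AUC) versus time. Controls lacked NADPH. Duplicates.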
(In general: Microsomes from liver hold many membrane-bound enzymes, among them those of drug oxidation.)

Data set [10] deals with Mycobacteroides abscessus. Put plainly: Bactericidal activity against Mycobacterium abscessus ATCC 19977 assessed as reduction in viable bacteria incubated for 4 days by microplate dilution assay. The class given is functional. The settings on record: time 4 day.
The test system of another data set is HeLa. Briefly: Cytotoxicity against human HeLa cells assessed as reduction in cell viability incubated for 72 hrs by SRB assay. Type of data set: toxicity, cell-based. On the technique in general: Sulforhodamine B stains cellular protein and so reports cell mass.
For data set [11], the system named is Mycobacteroides abscessus. Briefly: Antibacterial activity against Mycobacterium abscessus ATCC 19977 expressing tomato RFP assessed as bacterial growth inhibition incubated for 3 days in MHII medium by RFP fluorescence based broth microdilution method. Type of data set: functional. The settings on record: ATCC 19977, 72 h, time 3 day. Summed up:
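Broth microdilution in MHII broth with 0.05 % Tween 80, against the RFP-expressing strain. Twofold nine-point dilution series. Inoculum 5 x 10⁵ cells/mL from a mid-log preculture. Incubated 3 days at 37 °C. Read-out by RFP fluorescence (ex 544/em 590 nm). Controls were 1 % DMSO and 100 μM amikacin. MIC₉₀ from duplicates, averaged.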

For data set [12], the system named is Mycobacteroides abscessus. Put plainly: Bactericidal activity against Mycobacterium abscessus ATCC 19977 assessed as reduction in viable bacteria at 6.25 to 12.5 uM incubated for 4 days by microplate dilution assay. The class given is functional, organism-based. The settings on record: dose 6.25-12.5 µM, time 4.0 day.
Data set [13] has as its system Mycobacteroides abscessus. Briefly: Antibacterial activity against Mycobacterium abscessus ATCC 19977 expressing tomato RFP infected in human THP-1 cells assessed as bacterial growth inhibition incubated for 4 days in RPMI medium by RFP fluorescence based assay. Type of data set: functional. The settings on record: ATCC 19977, 96 h, time 4 day. Summed up:
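RFP M. abscessus washed, moved into RPMI, filtered through 5 µm and opsonised with 10 % human serum for 30 min. THP-1 cells infected at MOI 5:1 with PMA 40 ng/mL for 4 h at 37 °C, then washed. Infected cells (1x10⁵/well) given a ten-point twofold series. Incubated 4 days at 37 °C, 5 % CO₂. Cells PFA-fixed and DAPI-stained. RFP quantified by imaging. Controls were DMSO and 1.5 µM bedaquiline. Duplicate.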

Data set [14] can be described thus: Stability in mouse plasma at 1 uM measured over 120 mins by HPLC-MS/MS analysis. The class given is ADME, cell-free. The settings on record: 2 h.
Data set [15] relates to Mycobacterium tuberculosis. Briefly: Antibacterial activity against Mycobacterium tuberculosis H37Rv ATCC 27294 assessed as bacterial growth inhibition incubated for 7 days in 7H9 medium by optical density based microplate reader analysis. The settings on record: H37Rv ATCC 27294, 168 h, time 7 day. The class given is functional. Summed up: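 Compounds serially diluted in flat-bottom 96-well plates. Mid-log culture mixed in to a final OD₆₀₀ of 0.05. Sealed plates incubated in humidified boxes at 37 °C for 7 days with shaking at 80 rpm. Turbidity read at 600 nm. MIC₉₀ taken from dose–response curves. Two biological replicates, averaged.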

In data set [16] the test system is Mycobacterium tuberculosis. Put plainly: Antibacterial activity against Mycobacterium tuberculosis. The class given is functional.
In a further data set the test system is A-375. Briefly: Cytotoxicity against human A-375 cells assessed as reduction in cell viability incubated for 72 hrs by SRB assay. The class given is toxicity, cell-based.
The nature of data set [17]: Cytotoxicity against mouse NIH3T3 cells assessed as reduction in cell viability incubated for 72 hrs by SRB assay. The class given is toxicity, cell-based. The settings on record: mouse, NIH3T3 cells.

≈ marks a conversion by molar mass, not a printed value. Calls of active or inactive are those of the source. The calls are words filed in the database; no cut-off is given here.

The results in this text go back to ChEMBL document CHEMBL5344415, “Synthesis and Characterization of Phenylalanine Amides Active against Mycobacterium abscessus and Other Mycobacteria” (J Med Chem, 2023).

Take `O=C(N[C@H](Cc1ccccc1)C(=O)Nc1ccccc1N1CCOCC1)c1cccs1`: the MIC90 in data set [1] is 7 µM (≈ 3.05 µg/mL); in data set [2] it was more than 100 µM; in [3], 0.78 µM (≈ 0.34 µg/mL); in data set [5] it was 4.4 µM (≈ 1.92 µg/mL); in data set [6] it was 0.78 µM (≈ 0.34 µg/mL); in data set [7], 6.25 µM (≈ 2.72 µg/mL). For the same molecule, the MIC90 came to 12.5 µM (≈ 5.44 µg/mL) in [11], 12.5 µM (≈ 5.44 µg/mL) in data set [13], 0.78 µM (≈ 0.34 µg/mL) in data set [15] and 1.2 µM (≈ 0.523 µg/mL) in data set [16]. For the same molecule, the EC50 in the data set with HT-29, with MCF7, in the data set on A2780, in the data set with HeLa and with A-375 was more than 30 µM throughout. The Stability result was “Stable” in data set [4] and “Unstable” in data set [14]. For the same molecule, the MIC50 in data set [5] is 1.7 µM (≈ 0.74 µg/mL); in [13], 1.56 µM (≈ 0.679 µg/mL). Also, in data set [8], the Kinetic_solubility is 82 µM. Further, in data set [9], the t1/2 came out at 1.7 min. For the same molecule, the MBC99 in data set [10] worked out at 50 µM (≈ 21.8 µg/mL). In [12], the outcome was inactive. Moreover, the EC50 at 72 h in data set [17] is more than 30 µM.

Broadly, the MIC90 is the lowest concentration that inhibits either 90% of growth or 90% of the strains tested, depending on the study. In general, EC50 refers to the midpoint of the concentration-response curve. As a reminder, the MIC50 is an inhibitory concentration at the 50% level, which refers to growth in some studies and to a panel of isolates in others.
